Active and inactive are the calls of the source. No cut-off for these calls is given here.
What was measured:
[1] = tested on: HeLa; assay: Inhibition of protein synthesis in human HeLa cells at 1 uM after 60 mins by [35S]methionine metabolic labeling study; assay type: functional, cell-based
[2] = tested on: Escherichia coli; assay: Inhibition of eIF4A-mediated cap-dependent protein synthesis in Escherichia coli S30 extract transfected with FF-HCV-Ren mRNA at 50 uM by [35S]methionine metabolic labeling study
[3] = target: Eukaryotic initiation factor 4A (Triticum aestivum) (UniProt P41378); assay: Inhibition of eIF4A-mediated cap-dependent protein synthesis in wheat germ extract transfected with FF-HCV-Ren mRNA by [35S]methionine metabolic labeling study
Procedure, shortened: (§1)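 Rabbit reticulocyte lysate or wheat germ extract translations were run to kit instructions. Control reactions carried the same final DMSO concentration as the compound-containing reactions.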

[4] = Inhibition of DED1-mediated helicase activity by helicase assay
Procedure, shortened: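 Helicase assay used the RNA-1/11 duplex with 25 nM Ded1p and 1 mM ATP. Products were separated on gels, dried, and exposed to film at -80 °C for 12 h.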

[5] = organism: Oryctolagus cuniculus; assay: Inhibition of 80S ribosome complex formation in rabbit reticulocyte lysate in presence of 600 uM cyclohexamide assessed as increase in unbound mRNA at 50 uM; assay type: functional
Procedure, shortened: (§2)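 ³²P-labelled CAT mRNA was incubated 10 min in wheat germ extract or rabbit reticulocyte lysate. Additions were 600 µM cycloheximide, 1 mM GMP-PNP, and 50 µM compound or vehicle. Mixtures were sedimented through 10–30% glycerol gradients at 200,000g for 3.5 h. Fraction radioactivity was measured by scintillation counting.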

[6] = tested on: HeLa; assay: Inhibition of RNA synthesis in human HeLa cells assessed as [3H] Uridine incorporation at 1 uM by scintillation counting; assay type: functional, cell-based
[7] = tested on: Nucleic Acid; assay: Inhibition of EMCV IRES-mediated translation in Swiss mouse Krebs2 extract transfected with bicistronic mRNA by [35S]methionine metabolic labeling study; conditions: Encephalomyocarditis virus
Procedure, shortened: (§3)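 In vitro translation in Krebs-2 extracts programmed with capped bicistronic transcripts at 5 µg ml⁻¹ mRNA and 100 mM K⁺ final. Firefly and renilla luciferase activities read by luminometer. Alternatively, [³⁵S]methionine-labelled products were run on 10% SDS gels and autoradiographed. Control reactions held the same final DMSO level as the compound reactions.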

[8] = target: Eukaryotic initiation factor 4A-I (Homo sapiens) (UniProt P60842); assay: Inhibition of eIF4A binding to 32p cap-labeled mRNA at 50 uM
Procedure, shortened: (§4)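 Oxidized ³²P cap-labelled CAT mRNA was chemically cross-linked in reactions with 0.9 mM ATP. Protein sources were 1 µg recombinant eIF4A_I, 0.7 µg native eIF4F, or an initiation factor preparation. Competitors were 0.6 mM m⁷GDP or GDP; compound was 50 µM. Samples were RNase A-treated, resolved by SDS-PAGE, and autoradiographed.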

[9] = tested on: HeLa; assay: Inhibition of protein synthesis in human HeLa cells at 1 uM by [35S]methionine metabolic labeling study; assay type: functional, cell-based
[10] = tested on: Nucleic Acid; assay: Inhibition of polio virus IRES-mediated translation in Swiss mouse Krebs2 extract transfected with bicistronic mRNA by [35S]methionine metabolic labeling study; conditions: Enterovirus C; procedure, shortened: as §3
[11] = tested on: Nucleic Acid; assay: Inhibition of PTV-1 IRES-mediated translation in Swiss mouse Krebs2 extract transfected with bicistronic mRNA by [35S]methionine metabolic labeling study; conditions: Porcine teschovirus 1; procedure, shortened: as §3
[12] = target: Eukaryotic translation initiation factor 4B (Homo sapiens) (UniProt P23588); assay: Inhibition of eIF4B interaction with mRNA cap structure in presence of 0.6 mM m7GDP at 50 uM by chemical cross-linking assay; procedure, shortened: as §4
[13] = tested on: HeLa; assay: Inhibition of protein synthesis in human HeLa cells after 50 mins by [35S]methionine metabolic labeling study; assay type: functional, cell-based
[14] = target: Eukaryotic initiation factor 4A-I (Homo sapiens) (UniProt P60842); assay: Inhibition of eIF4A interaction with mRNA cap structure in presence of 0.6 mM m7 GDP at 50 uM by chemical cross-linking assay; procedure, shortened: as §4
[15] = target: Eukaryotic initiation factor 4A-I (Homo sapiens) (UniProt P60842); assay: Inhibition of eIF4A-mediated helicase activity by helicase assay
Procedure, shortened: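 Helicase assay used the RNA-1/11 duplex with 0.4 µM recombinant eIF4A_I and 1 mM ATP. Products were separated on gels, dried, and exposed to film at -80 °C for 12 h.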

[16] = tested on: HeLa; assay: Inhibition of DNA synthesis in human HeLa cells assessed as [3H] thymidine incorporation at 1 uM by scintillation counting; assay type: functional, cell-based
[17] = tested on: Internal ribosome entry site (IRES); assay: Inhibition of HCV IRES-mediated protein synthesis in FF-HCV-Ren mRNA transfected Swiss mouse Krebs2 cell extract at 50 uM by [35S]methionine metabolic labeling study; conditions: Hepacivirus hominis; procedure, shortened: as §3
[18] = target: Eukaryotic initiation factor 4A-I (Homo sapiens) (UniProt P60842); assay: Inhibition of eIF4A RNA binding activity in presence of 0.6 mM m7GDP at 50 uM; procedure, shortened: as §4
[19] = tested on: HeLa; assay: Growth inhibition of human HeLa cells at 80 nM after 24 hrs; assay type: functional, cell-based
[20] = target: Eukaryotic initiation factor 4A-I (Oryctolagus cuniculus) (UniProt P29562); assay: Inhibition of eIF4A-mediated cap-dependent protein synthesis in rabbit reticulocyte lysate transfected with FF-HCV-Ren mRNA by [35S]methionine metabolic labeling study; procedure, shortened: as §1
[21] = tested on: HeLa; assay: Disruption of polyribosmes in human HeLa cells at 1 uM after 20 mins; assay type: functional, cell-based
[22] = target: Eukaryotic initiation factor 4A-I (Mus musculus) (UniProt P60843); assay: Inhibition of eIF4A-mediated cap-dependent protein synthesis in Swiss mouse Krebs2 extract transfected with FF-HCV-Ren mRNA in presence of recombinant eIF4AIf by [35S]methionine metabolic labeling study
Procedure, shortened: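 Krebs-2 translation programmed with FF-HCV-Ren mRNA at 5 µg ml⁻¹ mRNA and 100 mM K⁺ final. Conditions were 0.4 µM compound or 0.004% DMSO, with or without 2.2 µM recombinant eIF4A_If. [³⁵S]methionine products were resolved by SDS-PAGE and autoradiographed. Translational efficiency was taken relative to luciferase from vehicle controls. Three experiments; s.e.m.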

[23] = target: Eukaryotic initiation factor 4A-I (Mus musculus) (UniProt P60843); assay: Inhibition of eIF4A-mediated cap-dependent translation in Swiss mouse Krebs2 extract transfected with bicistronic mRNA by [35S]methionine metabolic labeling study; procedure, shortened: as §3
[24] = target: Eukaryotic translation initiation factor 4E (Homo sapiens) (UniProt P06730); assay: Inhibition of eIF4E RNA binding activity in presence of 0.6 mM m7GDP at 50 uM; procedure, shortened: as §4
[25] = target: Eukaryotic translation initiation factor 4E (Homo sapiens) (UniProt P06730); assay: Inhibition of eIF4E interaction with mRNA cap structure in presence of 0.6 mM m7 GDP at 50 uM by chemical cross-linking assay; procedure, shortened: as §4
[26] = target: Eukaryotic initiation factor 4A-I (Homo sapiens) (UniProt P60842); assay: Inhibition of eIF4A RNA-dependent ATPase activity assessed as rate of ATP hydrolysis
Procedure, shortened: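 Recombinant murine eIF4A_I (4.5 µg) was expressed in E. coli BL21(DE3) and purified by Ni-NTA and Q-Sepharose. It was incubated with 1 µM [γ-³²P]ATP and 2.5 µM poly(U). Hydrolysis was quantified by phosphorimager. Rate was plotted against compound concentration relative to 0.5% DMSO.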

[27] = tested on: Triticum aestivum; assay: Inhibition of 48S ribosome complex formation in wheat germ extract in presence of 1 mM GMP-PNP assessed as increase in unbound mRNA at 50 uM; assay type: functional; procedure, shortened: as §2
[28] = target: Eukaryotic initiation factor 4A-I (Mus musculus, UniProt P60843); assay: Inhibition of eIF4A-mediated cap-dependent protein synthesis in FF-HCV-Ren mRNA transfected Swiss mouse Krebs2 cell extract by [35S]methionine metabolic labeling study
Procedure, shortened: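 Cell-free translation in Krebs-2 extracts programmed with capped bicistronic FF-HCV-Ren transcript: cap-dependent firefly cistron, HCV IRES-driven renilla cistron. Final mRNA 5 µg ml⁻¹, K⁺ 100 mM, compound titrated. Controls carry a matched final DMSO level. Products labeled with [³⁵S]methionine, separated by 10% SDS-PAGE, and autoradiographed. Luciferase activities are read by luminometer and expressed relative to vehicle reactions.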

[29] = tested on: Nucleic Acid; assay: Inhibition of CrPV IRES-mediated translation in Swiss mouse Krebs2 extract transfected with bicistronic mRNA by [35S]methionine metabolic labeling study; procedure, shortened: as §3
[30] = target: Eukaryotic initiation factor 4A-I (Homo sapiens) (UniProt P60842); assay: Induction of eIF4A to [alpha-32P]ATP cross linking relative to control
Procedure, shortened: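 [α-³²P]ATP (2.5 µCi) was UV cross-linked to 1 µg recombinant eIF4A_I or 0.7 µg native eIF4F, with 0.5% DMSO or 50 µM compound. Samples were run on SDS-PAGE and autoradiographed at -70 °C for 12 h. Four experiments.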

Sequence of Eukaryotic initiation factor 4A-I (Homo sapiens) (P60842 whole entry): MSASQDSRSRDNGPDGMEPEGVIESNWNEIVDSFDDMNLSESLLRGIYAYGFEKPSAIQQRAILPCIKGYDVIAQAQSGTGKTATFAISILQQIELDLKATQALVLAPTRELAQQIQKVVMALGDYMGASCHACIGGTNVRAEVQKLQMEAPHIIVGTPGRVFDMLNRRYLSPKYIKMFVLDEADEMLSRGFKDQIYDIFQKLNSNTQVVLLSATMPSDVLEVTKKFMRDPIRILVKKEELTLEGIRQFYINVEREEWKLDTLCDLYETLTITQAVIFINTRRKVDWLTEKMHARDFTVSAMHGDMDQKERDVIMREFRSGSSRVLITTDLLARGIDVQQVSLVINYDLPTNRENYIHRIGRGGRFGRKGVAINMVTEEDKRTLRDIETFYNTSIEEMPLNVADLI
Sequence of Eukaryotic initiation factor 4A-I (Mus musculus) (P60843 whole entry): as the sequence (P60842 whole entry) above
Sequence of Eukaryotic translation initiation factor 4E (Homo sapiens) (P06730 whole entry): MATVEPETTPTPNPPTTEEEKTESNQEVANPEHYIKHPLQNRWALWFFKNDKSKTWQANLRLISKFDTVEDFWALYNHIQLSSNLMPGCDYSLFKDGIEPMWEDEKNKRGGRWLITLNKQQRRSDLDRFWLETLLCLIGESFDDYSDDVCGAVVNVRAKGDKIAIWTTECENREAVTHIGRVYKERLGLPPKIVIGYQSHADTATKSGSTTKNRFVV
Sequence of Eukaryotic initiation factor 4A (Triticum aestivum) (P41378 whole entry): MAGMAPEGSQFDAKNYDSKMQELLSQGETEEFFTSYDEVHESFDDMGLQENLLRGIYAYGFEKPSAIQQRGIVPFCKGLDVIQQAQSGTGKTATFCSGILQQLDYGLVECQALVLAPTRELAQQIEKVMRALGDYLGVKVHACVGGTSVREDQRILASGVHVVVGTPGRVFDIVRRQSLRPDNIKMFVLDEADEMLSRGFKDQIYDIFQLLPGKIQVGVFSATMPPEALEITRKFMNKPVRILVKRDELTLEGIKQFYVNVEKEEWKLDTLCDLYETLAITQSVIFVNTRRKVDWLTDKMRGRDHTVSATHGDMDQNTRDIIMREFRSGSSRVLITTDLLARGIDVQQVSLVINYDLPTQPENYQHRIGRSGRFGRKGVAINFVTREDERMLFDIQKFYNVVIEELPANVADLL
Sequence of Eukaryotic initiation factor 4A-I (P60843 whole entry): as the sequence (P60842 whole entry) above
Sequence of Eukaryotic translation initiation factor 4B (Homo sapiens) (P23588 whole entry): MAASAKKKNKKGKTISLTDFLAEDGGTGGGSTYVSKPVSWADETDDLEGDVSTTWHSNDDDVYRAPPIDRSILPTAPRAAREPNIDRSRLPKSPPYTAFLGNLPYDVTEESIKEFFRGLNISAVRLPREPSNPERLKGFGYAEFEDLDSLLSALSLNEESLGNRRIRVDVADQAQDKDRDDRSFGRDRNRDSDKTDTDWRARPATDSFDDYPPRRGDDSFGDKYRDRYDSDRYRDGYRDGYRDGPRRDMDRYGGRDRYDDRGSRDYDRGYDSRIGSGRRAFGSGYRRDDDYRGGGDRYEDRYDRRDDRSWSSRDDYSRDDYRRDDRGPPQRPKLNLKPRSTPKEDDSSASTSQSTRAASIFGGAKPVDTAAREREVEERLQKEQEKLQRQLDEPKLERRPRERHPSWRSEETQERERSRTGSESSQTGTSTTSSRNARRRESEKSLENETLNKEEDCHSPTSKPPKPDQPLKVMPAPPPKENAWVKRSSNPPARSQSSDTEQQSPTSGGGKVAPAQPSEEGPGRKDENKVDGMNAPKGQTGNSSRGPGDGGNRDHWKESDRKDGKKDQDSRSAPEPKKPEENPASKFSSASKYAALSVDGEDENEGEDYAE
Sequence of Eukaryotic initiation factor 4A-I (Oryctolagus cuniculus) (P29562 whole entry): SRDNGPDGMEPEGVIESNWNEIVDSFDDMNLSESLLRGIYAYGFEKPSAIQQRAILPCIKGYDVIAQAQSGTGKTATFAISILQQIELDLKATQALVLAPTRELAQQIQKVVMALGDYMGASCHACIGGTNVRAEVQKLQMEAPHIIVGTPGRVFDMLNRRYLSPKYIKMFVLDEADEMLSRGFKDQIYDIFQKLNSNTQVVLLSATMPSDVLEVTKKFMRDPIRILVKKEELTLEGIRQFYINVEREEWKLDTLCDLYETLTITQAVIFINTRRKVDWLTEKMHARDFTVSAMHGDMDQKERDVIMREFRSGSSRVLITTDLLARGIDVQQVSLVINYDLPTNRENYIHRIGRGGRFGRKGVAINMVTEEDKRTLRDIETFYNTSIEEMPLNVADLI

With `C[C@H]1C[C@@]2(O[C@H]3C[C@H]4[C@@H]5CC[C@H]6C[C@H](O)CC[C@]6(C)[C@H]5[C@@H](O)C[C@]4(C)[C@H]3[C@@]2(C)O)OC1(C)C` [HIPPURISTANOL] the inhibition [1] was “Active”, the inhibition [2] was “Active” and the inhibition [3] was “Active”. For the same compound, the inhibition [4] was “inactive”, the inhibition [5] was “Active” and the inhibition [6] was “Active”. For the same compound, the inhibition [7] was “Active”, the inhibition [8] was “Active” and the inhibition [9] was “Active”. The inhibition [10] was “Active”, the inhibition [11] was “Active” and the inhibition [12] was “Active”. The inhibition [13] was “Active”, the inhibition [14] was “Active” and the inhibition [15] was “Active”. The inhibition [16] was “Active”, the inhibition [17] was “inactive” and the inhibition [18] was “Active”. For the same compound, the inhibition [19] was “Active”, the inhibition [20] was “Active” and the inhibition [21] was “Active”. The inhibition [22] was “Active”, the inhibition [23] was “Active” and the inhibition [24] was “inactive”. For the same compound, the inhibition [25] was “inactive”, the inhibition [26] was “Active” and the inhibition [27] was “Active”. For the same compound, the IC50 [28] was 400 nM, the inhibition [29] was “inactive” and the fold change (FC) [30] was 2.
